Results collected from several papers.
Lines come from different studies, so protocols differ.
MDH2: Malate dehydrogenase, mitochondrial (MDH2, Sus scrofa, UniProt P00346)
AKT1: RAC-alpha serine/threonine-protein kinase (AKT1, Homo sapiens, UniProt P31749)

CNC(=O)c1cc2c(Oc3ccc(NC(=O)C4(C(=O)Nc5ccc(F)cc5)CC4)cc3)ccnc2cc1OC  IC50 (Ephrin type-A receptor 2 (EPHA2, Homo sapiens, UniProt P29317); enzyme activity, inhibitor, radiometric): 0.054 µM
O=C(Nc1ccc(Sc2nc3ccccc3s2)cc1)c1cccc(Br)c1O  IC50 (MDH2; enzyme activity, inhibitor): > 62.5 µM
CC(C)(C)n1nc(-c2ccc3nc(OC4CC4)ccc3c2)c(C(N)=O)c1N  IC50 (AKT1; cell-free assay): > 10 µM
COc1ccc(S(=O)(=O)Nc2ccc3oc(-c4ccc(NS(=O)(=O)c5cc(Br)ccc5OC)cc4)nc3c2)cc1  IC50 (MDH2; enzyme activity, inhibitor): > 62.5 µM
CC(=O)N[C@@H](CCCNC(=N)N)C(=O)NCCOCCOCC(=O)N[C@H](CC(=O)O)C(=O)N1CCC[C@H]1B(O)O  Ki (Dipeptidyl peptidase 4 (DPP4, Homo sapiens, UniProt P27487); enzyme activity, inhibitor, fluorescence): 7.13 µM
Cc1cnc(-c2ccc(-c3ccc(NC(=O)Nc4c(F)cc(F)cc4F)cc3F)c3c2C(=O)NC3)[nH]1  Kd (NT-3 growth factor receptor (NTRK3, Homo sapiens, UniProt Q16288); binding, competition with immobilised ligand): 0.0009 µM
CC(C)C[C@H](NC(=O)[C@H](CCCNC(=N)N)NC(=O)[C@H](C)N)C(=O)N[C@@H](Cc1ccc(O)cc1)C(=O)N[C@@H](Cc1ccc(O)cc1)C(=O)N[C@@H](Cc1ccccc1)C(=O)N[C@@H](Cc1c[nH]c2ccccc12)C(=O)N[C@@H](CC(=O)O)C(=O)N[C@H](C(=O)O)[C@@H](C)O  Ki (DNA dC->dU-editing enzyme APOBEC-3G (APOBEC3G, Homo sapiens, UniProt Q9HC16); enzyme activity, inhibitor): ~7.8 µM
CO[C@@H]1O[C@@H](C)[C@@H](O)[C@@H](O)[C@@H]1O  Kd (fleA (Aspergillus fumigatus, UniProt Q4WW81); binding, ITC): 76.4 µM
CC(=O)N[C@@H](Cc1ccccc1)C(=O)N1CCC[C@H]1C(=O)N1CCC[C@H]1C(=O)N1CCC[C@H]1C(=O)N1CCC[C@H]1C(=O)O  Kd (Protein enabled homolog (ENAH, UniProt Q8N8S7); binding, fluorescence): 500 µM
Cc1ncsc1-c1ccc(CNC(=O)[C@@H]2C[C@@H](O)CN2C(=O)[C@@H](NC(=O)CCCCCCCCCC(=O)N2CCN(CC[C@H](NC(=O)C3(N)CCN(c4ncnc5[nH]ccc45)CC3)c3ccc(Cl)cc3)CC2)C(C)(C)C)cc1  Kd (AKT1; binding, competition with immobilised ligand): 0.01 µM
O=S(=O)(Nc1ccc(-c2nc3cc(NS(=O)(=O)c4cccc5ccccc45)ccc3o2)cc1)c1cccc2ccccc12  IC50 (MDH2; enzyme activity, inhibitor): > 62.5 µM
CCCN1CCN(c2ccc(-c3cncc(Cl)c3N3CCC4(CCNC4=O)CC3)cc2)CC1  Kd (Cyclin-dependent kinase 1 (CDK1, Homo sapiens, UniProt P06493); cell-free assay; lysate): 18.9 µM
[O-][n+]1cccc(CCOc2ccc(Cl)c3ccccc23)c1  EC50 (G-protein coupled receptor 84 (Gpr84, Mus musculus, UniProt Q8CIM5); cAMP, agonist): 0.011 µM
Cc1cc2nc3c(=O)[nH]c(=O)nc-3n(C[C@H](O)[C@H](O)[C@H](O)COP(=O)(O)OP(=O)(O)OC[C@H]3O[C@@H](n4cnc5c(N)ncnc54)[C@H](O)[C@@H]3O)c2cc1C  Kd (Protein argonaute-2 (AGO2, Homo sapiens, UniProt Q9UKV8); binding; lysate): 0.021 µM
CCCCCCCCCCCCCCCC(=O)OC[C@H](COP(=O)(O)OC1[C@H](O)[C@H](O)C(OP(=O)(O)O)[C@H](O)[C@H]1O)OC(=O)CCCCCCCCCCCCCCC (stereo partly drawn)  Kd (Proto-oncogene tyrosine-protein kinase Src (SRC, Homo sapiens, UniProt P12931); binding, fluorescence): 25.7 µM
